Measurements taken from ChEMBL document CHEMBL5058577, “EUbOPEN Chemogenomics Library 2 (Multiplex)” (2022).

Tested on: Fibroblast
Test: Multiplex assay against human fibroblast
Assay type: toxicity, cell-based
Outline: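 Phenotypes for tubulin, mitochondrial mass and membrane permeability are expressed as per cents of healthy-nucleus cells. Cells were stained live at seeding with Hoechst33342, BioTracker Green Microtubule Cytoskeleton Dye, MitoTracker Red and Annexin V Alexa Fluor 680, then imaged after compound addition on a CQ1 microscope at 37°C and 5% CO2. Machine-learning gating in CellPathfinder separated Hoechst high-intensity objects from normal cells, divided normal cells by nuclear state (healthy, pyknosed, fragmented) and divided pyknosed cells into mitotic or apoptotic.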

[1] = 12 h, 1 µM, compound concentration 1 uM, replicate 1
[2] = 12 h, 1 µM, compound concentration 1 uM, replicate 2
[3] = 12 h, 10 µM, compound concentration 10 uM, replicate 1
[4] = 12 h, 10 µM, compound concentration 10 uM, replicate 2
[5] = 24 h, 1 µM, compound concentration 1 uM, replicate 1
[6] = 24 h, 1 µM, compound concentration 1 uM, replicate 2
[7] = 24 h, 10 µM, compound concentration 10 uM, replicate 1
[8] = 24 h, 10 µM, compound concentration 10 uM, replicate 2
[9] = 48 h, 1 µM, compound concentration 1 uM, replicate 1
[10] = 48 h, 1 µM, compound concentration 1 uM, replicate 2
[11] = 48 h, 10 µM, compound concentration 10 uM, replicate 1
[12] = 48 h, 10 µM, compound concentration 10 uM, replicate 2

## COc1cc(C(=O)N(CCCc2ccccc2)Cc2ccc(CC(=O)O)cc2)cc(OC)c1C
[1]
  Population Apoptotic (%): 63%
  Population Fragmented Nuclei (%): 14%
  Population Healthy Nuclei (%): 73%
  Population Hoechst High Intensity Objects (%): 2%
  Population Membrane Permeable-Phenotype (%): 0%
  Population Mitochondria Different-Phenotype (%): 0%
  Population Mitotic Cells (%): 36%
  Population Normal (%): 97%
  Population Pyknosed Nuclei (%): 12%
  Population Tubulin-Different-Phenotype (%): 15%
  Total Cell Count: 160
[2]
  Population Apoptotic (%): 42%
  Population Fragmented Nuclei (%): 37%
  Population Healthy Nuclei (%): 45%
  Population Hoechst High Intensity Objects (%): 4%
  Population Membrane Permeable-Phenotype (%): 11%
  Population Mitochondria Different-Phenotype (%): 5%
  Population Mitotic Cells (%): 57%
  Population Normal (%): 95%
  Population Pyknosed Nuclei (%): 16%
  Population Tubulin-Different-Phenotype (%): 36%
  Total Cell Count: 176
[3]
  Population Apoptotic (%): 41%
  Population Fragmented Nuclei (%): 16%
  Population Healthy Nuclei (%): 70%
  Population Hoechst High Intensity Objects (%): 2%
  Population Membrane Permeable-Phenotype (%): 0%
  Population Mitochondria Different-Phenotype (%): 5%
  Population Mitotic Cells (%): 58%
  Population Normal (%): 97%
  Population Pyknosed Nuclei (%): 12%
  Population Tubulin-Different-Phenotype (%): 28%
  Total Cell Count: 197
[4]
  Population Apoptotic (%): 45%
  Population Fragmented Nuclei (%): 25%
  Population Healthy Nuclei (%): 61%
  Population Hoechst High Intensity Objects (%): 4%
  Population Membrane Permeable-Phenotype (%): 7%
  Population Mitochondria Different-Phenotype (%): 4%
  Population Mitotic Cells (%): 54%
  Population Normal (%): 95%
  Population Pyknosed Nuclei (%): 13%
  Population Tubulin-Different-Phenotype (%): 47%
  Total Cell Count: 181
[5]
  Population Apoptotic (%): 68%
  Population Fragmented Nuclei (%): 11%
  Population Healthy Nuclei (%): 77%
  Population Hoechst High Intensity Objects (%): 1%
  Population Membrane Permeable-Phenotype (%): 0%
  Population Mitochondria Different-Phenotype (%): 0%
  Population Mitotic Cells (%): 31%
  Population Normal (%): 98%
  Population Pyknosed Nuclei (%): 10%
  Population Tubulin-Different-Phenotype (%): 13%
  Total Cell Count: 156
[6]
  Population Apoptotic (%): 52%
  Population Fragmented Nuclei (%): 44%
  Population Healthy Nuclei (%): 41%
  Population Hoechst High Intensity Objects (%): 4%
  Population Membrane Permeable-Phenotype (%): 1%
  Population Mitochondria Different-Phenotype (%): 6%
  Population Mitotic Cells (%): 48%
  Population Normal (%): 95%
  Population Pyknosed Nuclei (%): 13%
  Population Tubulin-Different-Phenotype (%): 28%
  Total Cell Count: 189
[7]
  Population Apoptotic (%): 55%
  Population Fragmented Nuclei (%): 12%
  Population Healthy Nuclei (%): 76%
  Population Hoechst High Intensity Objects (%): 1%
  Population Membrane Permeable-Phenotype (%): 1%
  Population Mitochondria Different-Phenotype (%): 6%
  Population Mitotic Cells (%): 45%
  Population Normal (%): 98%
  Population Pyknosed Nuclei (%): 10%
  Population Tubulin-Different-Phenotype (%): 25%
  Total Cell Count: 192
[8]
  Population Apoptotic (%): 40%
  Population Fragmented Nuclei (%): 25%
  Population Healthy Nuclei (%): 61%
  Population Hoechst High Intensity Objects (%): 4%
  Population Membrane Permeable-Phenotype (%): 5%
  Population Mitochondria Different-Phenotype (%): 0%
  Population Mitotic Cells (%): 59%
  Population Normal (%): 96%
  Population Pyknosed Nuclei (%): 13%
  Population Tubulin-Different-Phenotype (%): 41%
  Total Cell Count: 175
[9]
  Population Apoptotic (%): 90%
  Population Fragmented Nuclei (%): 21%
  Population Healthy Nuclei (%): 72%
  Population Hoechst High Intensity Objects (%): 1%
  Population Membrane Permeable-Phenotype (%): 0%
  Population Mitochondria Different-Phenotype (%): 0%
  Population Mitotic Cells (%): 10%
  Population Normal (%): 98%
  Population Pyknosed Nuclei (%): 6%
  Population Tubulin-Different-Phenotype (%): 17%
  Total Cell Count: 168
[10]
  Population Apoptotic (%): 52%
  Population Fragmented Nuclei (%): 50%
  Population Healthy Nuclei (%): 41%
  Population Hoechst High Intensity Objects (%): 2%
  Population Membrane Permeable-Phenotype (%): 3%
  Population Mitochondria Different-Phenotype (%): 9%
  Population Mitotic Cells (%): 47%
  Population Normal (%): 97%
  Population Pyknosed Nuclei (%): 8%
  Population Tubulin-Different-Phenotype (%): 40%
  Total Cell Count: 211
[11]
  Population Apoptotic (%): 77%
  Population Fragmented Nuclei (%): 25%
  Population Healthy Nuclei (%): 65%
  Population Hoechst High Intensity Objects (%): 2%
  Population Membrane Permeable-Phenotype (%): 1%
  Population Mitochondria Different-Phenotype (%): 5%
  Population Mitotic Cells (%): 22%
  Population Normal (%): 97%
  Population Pyknosed Nuclei (%): 9%
  Population Tubulin-Different-Phenotype (%): 32%
  Total Cell Count: 195
[12]
  Population Apoptotic (%): 58%
  Population Fragmented Nuclei (%): 38%
  Population Healthy Nuclei (%): 54%
  Population Hoechst High Intensity Objects (%): 5%
  Population Membrane Permeable-Phenotype (%): 5%
  Population Mitochondria Different-Phenotype (%): 3%
  Population Mitotic Cells (%): 41%
  Population Normal (%): 94%
  Population Pyknosed Nuclei (%): 6%
  Population Tubulin-Different-Phenotype (%): 46%
  Total Cell Count: 187
